# Published values pooled from the literature.
# Protocols differ between the studies behind these lines.
# Target: Serine/threonine-protein kinase NLK (NLK, Homo sapiens, UniProt Q9UBE8)
# Residues used in one study (Q9UBE8 1-527): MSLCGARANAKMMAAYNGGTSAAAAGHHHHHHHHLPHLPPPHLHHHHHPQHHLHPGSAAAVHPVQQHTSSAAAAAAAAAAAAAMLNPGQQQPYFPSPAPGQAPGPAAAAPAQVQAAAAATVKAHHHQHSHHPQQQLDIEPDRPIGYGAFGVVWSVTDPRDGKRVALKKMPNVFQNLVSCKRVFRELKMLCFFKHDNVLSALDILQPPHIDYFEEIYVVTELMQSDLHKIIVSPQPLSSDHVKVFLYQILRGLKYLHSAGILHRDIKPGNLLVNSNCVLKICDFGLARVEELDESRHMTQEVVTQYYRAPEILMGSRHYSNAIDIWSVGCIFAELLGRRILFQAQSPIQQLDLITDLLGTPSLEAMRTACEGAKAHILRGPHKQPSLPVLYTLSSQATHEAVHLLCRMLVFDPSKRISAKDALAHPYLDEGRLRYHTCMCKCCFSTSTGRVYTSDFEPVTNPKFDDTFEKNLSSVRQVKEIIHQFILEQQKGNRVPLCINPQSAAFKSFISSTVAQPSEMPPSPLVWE
Compound,assay,conditions,quantity,value
O=c1[nH]c2ccccc2n1C1CCN(Cc2ccc(-c3[nH]c4cc5ncnc5cc4nc3-c3ccccc3)cc2)CC1,cell-free assay,0.5 µM,remaining signal,104%
COc1ncccc1-c1cnn2ccc(N3CCN(C(=O)OC(C)C)CC3)nc12,"binding, competition with immobilised ligand",1 µM,remaining binding,100%
Cn1cc(-c2cccc(N3CCc4c(sc5c4CC(C)(C)C5)C3=O)c2CO)cc(Nc2ccncn2)c1=O,"enzyme activity, inhibitor",1 µM,inhibition,-10%
Cc1nn(C)cc1-c1nc2c(N3CCN(Cc4ccc(Cl)cc4)CC3)c(Cl)cnc2[nH]1,"binding, competition with immobilised ligand",1 µM,remaining binding,72%
Cn1cc(-c2cc(F)cc(N3CCn4c(cc5c4CCCC5)C3=O)c2CO)cc(Nc2ccc(N3CCN(C4COC4)CC3)cn2)c1=O,"enzyme activity, inhibitor",0.1 µM,inhibition,-4%
N#CC1(c2ccccn2)CCN(Cc2cc(C(=O)O)c(=O)n3ccccc23)CC1,"cell-free assay, competition with immobilised ligand",1 µM,remaining binding,100%
Nc1ncc(-c2nc(N3CCOCC3)nc(N3CCOCC3)n2)c(C(F)F)n1,"binding, competition with immobilised ligand",10 µM,remaining binding,88%
COc1cc(Nc2ncc(F)c(Nc3ccc4c(n3)NC(=O)C(C)(C)O4)n2)cc(OC)c1OC,binding,10 µM,inhibition,0%
Cn1cncc1[C@@](O)(COc1ccc(C#N)cc1-c1ccc(OC(F)(F)F)cc1)c1ccc(C#N)cc1,"cell-free assay, competition with immobilised ligand",1 µM,remaining binding,100%
